Measurements published in ChEMBL document CHEMBL3414471 (J Med Chem, 2015).
Calls of active or inactive are those of the source. The rule behind the calls is not given here.

Key:
[1] = target: T1, 5-hydroxytryptamine receptor 2B (Homo sapiens, UniProt P41595); test: Agonist activity at human 5-HT2B receptor expressed in HEK293 cells assessed as calcium flux by FLIPR assay relative to 5-HT; assay type: functional, cell-based
Outline: (§1)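 Flp-In-293 cells stably expressing human 5-HT2A, 5-HT2B or 5-HT2C-INI; grown 24–48 h in DMEM/10% dialyzed FBS, plated on poly-L-Lys at 12000 cells/well in 1% dialyzed FBS for 24 h. Loaded 1 h at 37 °C with calcium dye in HBSS, 20 mM Hepes pH 7.40, 2.5 mM probenecid.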

CYP2B6 = target: T2, CYP2B6 (Homo sapiens, UniProt P20813); test: Inhibition of human CYP2B6 using bupropion as substrate at 10 uM; assay type: ADME; settings: probe bupropion
T2 sequence (P20813 whole entry): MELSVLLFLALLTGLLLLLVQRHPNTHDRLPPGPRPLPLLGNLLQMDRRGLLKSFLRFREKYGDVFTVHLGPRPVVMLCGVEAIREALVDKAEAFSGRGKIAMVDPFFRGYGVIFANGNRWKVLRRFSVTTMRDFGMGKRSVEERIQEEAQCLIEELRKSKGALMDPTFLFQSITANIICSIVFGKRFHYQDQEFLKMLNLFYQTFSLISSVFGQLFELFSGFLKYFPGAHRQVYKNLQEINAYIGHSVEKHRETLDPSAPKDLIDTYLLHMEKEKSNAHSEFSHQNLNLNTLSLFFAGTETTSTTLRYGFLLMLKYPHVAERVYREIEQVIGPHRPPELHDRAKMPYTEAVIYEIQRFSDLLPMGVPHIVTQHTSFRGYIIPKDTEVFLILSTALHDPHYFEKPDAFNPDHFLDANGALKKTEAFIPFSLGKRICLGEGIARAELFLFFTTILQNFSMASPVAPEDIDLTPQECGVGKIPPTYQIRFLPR

[2] = Plasma concentration in CD1 mouse at 10 mg/kg, ip after 0.5 hrs; assay type: ADME, organism-based; set-up: dose 10 mg/kg, route intraperitoneal
Outline: (§2)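 CD1 mice received a single 10 mg/kg ip dose formulated in pure water. Brain (ng/g) and plasma (ng/mL) levels were measured at 0.5 and 2 h. Brain/plasma ratio assumed a brain tissue density of 1 g/mL.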

Salmonella typhimurium [3] = test: Mutagenic activity in Salmonella typhimurium TA1535 at 10 to 100 uM by ames test in presence of S9 mixture; assay type: toxicity, organism-based; settings: salmonella enterica subsp. enterica serovar typhimurium
Outline: (§3)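 Ames fluctuation test in Salmonella strains TA98, TA100, TA1535 and TA1537, with and without S9, at 10, 50 and 100 µM; scored negative or positive.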

[4] = Plasma concentration in CD1 mouse at 10 mg/kg, ip after 2 hrs; assay type: ADME, organism-based; set-up: dose 10 mg/kg, route intraperitoneal; outline: as §2
[5] = target: T1, 5-hydroxytryptamine receptor 2B; test: Agonist activity at human 5-HT2B receptor expressed in HEK293 cells assessed as calcium flux by FLIPR assay; assay type: functional, cell-based
Salmonella typhimurium [6] = test: Mutagenic activity in Salmonella typhimurium TA1537 at 10 to 100 uM by ames test; assay type: toxicity, organism-based; settings: salmonella enterica subsp. enterica serovar typhimurium; outline: as §3
Salmonella typhimurium [7] = test: Mutagenic activity in Salmonella typhimurium TA1535 at 10 to 100 uM by ames test; assay type: toxicity, organism-based; settings: salmonella enterica subsp. enterica serovar typhimurium; outline: as §3
[8] = target: T3, 5-hydroxytryptamine receptor 2A (Homo sapiens, UniProt P28223); test: Agonist activity at human 5-HT2A receptor expressed in HEK293 cells assessed as calcium flux by FLIPR assay; assay type: functional, cell-based
T3 sequence (P28223 whole entry): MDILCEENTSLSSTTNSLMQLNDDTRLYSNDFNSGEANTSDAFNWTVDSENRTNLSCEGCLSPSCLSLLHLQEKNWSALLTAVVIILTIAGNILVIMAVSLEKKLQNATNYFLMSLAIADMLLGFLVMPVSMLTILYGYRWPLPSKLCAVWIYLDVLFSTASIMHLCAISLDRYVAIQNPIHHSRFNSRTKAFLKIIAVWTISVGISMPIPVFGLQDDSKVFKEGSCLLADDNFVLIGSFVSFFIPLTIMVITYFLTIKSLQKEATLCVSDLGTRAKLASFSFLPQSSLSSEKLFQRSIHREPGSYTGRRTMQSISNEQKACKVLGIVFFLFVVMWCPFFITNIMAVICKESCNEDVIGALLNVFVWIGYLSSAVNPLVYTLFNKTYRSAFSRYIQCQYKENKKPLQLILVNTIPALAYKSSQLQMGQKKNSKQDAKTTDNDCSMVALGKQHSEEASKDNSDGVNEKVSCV

Mus musculus [9] = test: Antipsychotic activity in C57BL/6J mouse assessed as reduction of amphetamine-induced locomotor activity at 10 to 20 mg/kg, ip administered 15 mins prior to amphetamine challenge measured for 105 mins by open field test relative to vehicle-treated control; assay type: functional, organism-based
[10] = Permeability from basolateral to apical side in human Caco2 cells at pH 7.4; assay type: ADME, cell-based; settings: caco-2, pH 7.4
Outline: (§4)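 Caco-2 monolayer permeability measured A–B and B–A in pH 7.4 buffer, reported as ×10−6 cm/s; A–B/B–A ratio derived from these.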

Salmonella typhimurium [11] = test: Mutagenic activity in Salmonella typhimurium TA1537 at 10 to 100 uM by ames test in presence of S9 mixture; assay type: toxicity, organism-based; settings: salmonella enterica subsp. enterica serovar typhimurium; outline: as §3
[12] = Permeability from apical to basolateral side in human Caco2 cells at pH 7.4; assay type: ADME, cell-based; settings: caco-2, pH 7.4; outline: as §4
[13] = target: T3, 5-hydroxytryptamine receptor 2A; test: Agonist activity at human 5-HT2A receptor expressed in HEK293 cells assessed as calcium flux by FLIPR assay relative to 5-HT; assay type: functional, cell-based; outline: as §1
[14] = Drug uptake in CD1 mouse brain at 10 mg/kg, ip after 2 hrs; assay type: ADME, organism-based; set-up: dose 10 mg/kg, route intraperitoneal; settings: read-out: Drug uptake; outline: as §2
Liver = test: Metabolic stability in mouse liver microsomes; assay type: ADME
Outline: (§5)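 Incubation with human or CD-1 mouse liver microsomes for 1 h; stability expressed as % parent compound remaining.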

Salmonella typhimurium [15] = test: Mutagenic activity in Salmonella typhimurium TA98 at 10 to 100 uM by ames test; assay type: toxicity, organism-based; settings: salmonella enterica subsp. enterica serovar typhimurium; outline: as §3
CYP2C19 = CYP2C19 (Homo sapiens, UniProt P33261); test: Inhibition of human CYP2C19 using omeprazole as substrate at 10 uM; assay type: ADME; settings: probe omeprazole
Sequence of CYP2C19 (P33261 whole entry): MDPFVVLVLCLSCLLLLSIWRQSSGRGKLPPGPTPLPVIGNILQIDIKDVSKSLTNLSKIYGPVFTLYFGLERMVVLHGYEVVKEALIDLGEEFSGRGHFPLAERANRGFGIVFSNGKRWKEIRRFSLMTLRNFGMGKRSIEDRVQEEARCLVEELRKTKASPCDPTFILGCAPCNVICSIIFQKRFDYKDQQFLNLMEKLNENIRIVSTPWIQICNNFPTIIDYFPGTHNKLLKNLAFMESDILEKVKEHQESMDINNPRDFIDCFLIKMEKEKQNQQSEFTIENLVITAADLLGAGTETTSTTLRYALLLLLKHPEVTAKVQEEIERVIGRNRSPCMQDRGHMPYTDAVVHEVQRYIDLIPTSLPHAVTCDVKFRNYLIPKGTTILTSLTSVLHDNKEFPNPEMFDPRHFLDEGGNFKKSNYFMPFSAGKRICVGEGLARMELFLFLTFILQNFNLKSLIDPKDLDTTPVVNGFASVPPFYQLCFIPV

[16] = target: T4, 5-hydroxytryptamine receptor 2C (Homo sapiens, UniProt P28335); test: Agonist activity at human 5-HT2C receptor expressed in HEK293 cells assessed as calcium flux by FLIPR assay; assay type: functional, cell-based
T4 sequence (P28335 whole entry): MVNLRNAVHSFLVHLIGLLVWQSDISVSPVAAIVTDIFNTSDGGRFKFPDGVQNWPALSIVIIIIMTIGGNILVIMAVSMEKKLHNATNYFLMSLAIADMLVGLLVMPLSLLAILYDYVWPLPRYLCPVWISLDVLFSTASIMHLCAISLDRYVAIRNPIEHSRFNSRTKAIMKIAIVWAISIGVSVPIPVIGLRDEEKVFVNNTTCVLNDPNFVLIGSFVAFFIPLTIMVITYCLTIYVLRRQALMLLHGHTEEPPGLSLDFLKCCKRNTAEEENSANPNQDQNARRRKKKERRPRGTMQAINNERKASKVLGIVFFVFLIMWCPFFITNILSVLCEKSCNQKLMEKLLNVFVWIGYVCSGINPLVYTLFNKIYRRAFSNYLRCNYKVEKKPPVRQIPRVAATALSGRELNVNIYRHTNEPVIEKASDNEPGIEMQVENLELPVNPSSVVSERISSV

Salmonella typhimurium [17] = test: Mutagenic activity in Salmonella typhimurium TA100 at 10 to 100 uM by ames test in presence of S9 mixture; assay type: toxicity, organism-based; settings: salmonella enterica subsp. enterica serovar typhimurium; outline: as §3
CYP2C9 = CYP2C9 (Homo sapiens, UniProt P11712); test: Inhibition of human CYP2C9 using diclofenac as substrate at 10 uM; assay type: ADME; settings: probe diclofenac
Sequence of CYP2C9 (P11712 whole entry): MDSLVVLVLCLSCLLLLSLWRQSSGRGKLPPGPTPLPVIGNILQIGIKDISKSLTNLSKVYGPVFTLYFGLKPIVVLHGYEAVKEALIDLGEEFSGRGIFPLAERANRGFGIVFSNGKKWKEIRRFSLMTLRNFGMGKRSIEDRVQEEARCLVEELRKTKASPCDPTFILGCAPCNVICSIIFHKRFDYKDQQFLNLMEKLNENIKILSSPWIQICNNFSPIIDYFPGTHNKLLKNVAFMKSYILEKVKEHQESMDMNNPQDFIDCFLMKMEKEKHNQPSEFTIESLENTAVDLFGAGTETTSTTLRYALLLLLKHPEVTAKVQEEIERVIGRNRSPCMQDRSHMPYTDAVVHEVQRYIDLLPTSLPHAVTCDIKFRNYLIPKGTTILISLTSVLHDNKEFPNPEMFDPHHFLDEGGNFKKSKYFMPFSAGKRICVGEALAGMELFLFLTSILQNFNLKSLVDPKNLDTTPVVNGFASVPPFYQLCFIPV

[18] = target: T5, 5-hydroxytryptamine receptor 2C (Homo sapiens) (UniProt P28335); test: Agonist activity at human 5-HT2C receptor expressed in HEK293 cells assessed as calcium flux by FLIPR assay relative to 5-HT; assay type: functional, cell-based; outline: as §1
T5 sequence (whole entry): T4 sequence (P28335 whole entry)

[19] = Drug uptake in CD1 mouse brain at 10 mg/kg, ip after 0.5 hrs; assay type: ADME, organism-based; set-up: dose 10 mg/kg, route intraperitoneal; settings: read-out: Drug uptake; outline: as §2
Salmonella typhimurium [20] = test: Mutagenic activity in Salmonella typhimurium TA100 at 10 to 100 uM by ames test; assay type: toxicity, organism-based; settings: salmonella enterica subsp. enterica serovar typhimurium; outline: as §3
[21] = Plasma protein binding in human at 10 uM; assay type: ADME, cell-free
Outline: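 Human plasma protein binding determined at 10 µM compound, expressed as % bound.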

Salmonella typhimurium [22] = test: Mutagenic activity in Salmonella typhimurium TA98 at 10 to 100 uM by ames test in presence of S9 mixture; assay type: toxicity, organism-based; settings: salmonella enterica subsp. enterica serovar typhimurium; outline: as §3
CYP3A = CYP3A (Homo sapiens, UniProt P08684+P20815+P24462+Q9HB55); test: Inhibition of human CYP3A using midazolam as substrate at 10 uM; assay type: ADME; settings: probe midazolam
Outline: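 Human liver microsomes, test compound at 10 µM, midazolam as CYP3A substrate; percent inhibition reported; run by a contract lab.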

CYP2D6 = CYP2D6 (Homo sapiens, UniProt P10635); test: Inhibition of human CYP2D6 using dextromethorphan as substrate at 10 uM; assay type: ADME; settings: probe dextromethorphan
Sequence of CYP2D6 (P10635 whole entry): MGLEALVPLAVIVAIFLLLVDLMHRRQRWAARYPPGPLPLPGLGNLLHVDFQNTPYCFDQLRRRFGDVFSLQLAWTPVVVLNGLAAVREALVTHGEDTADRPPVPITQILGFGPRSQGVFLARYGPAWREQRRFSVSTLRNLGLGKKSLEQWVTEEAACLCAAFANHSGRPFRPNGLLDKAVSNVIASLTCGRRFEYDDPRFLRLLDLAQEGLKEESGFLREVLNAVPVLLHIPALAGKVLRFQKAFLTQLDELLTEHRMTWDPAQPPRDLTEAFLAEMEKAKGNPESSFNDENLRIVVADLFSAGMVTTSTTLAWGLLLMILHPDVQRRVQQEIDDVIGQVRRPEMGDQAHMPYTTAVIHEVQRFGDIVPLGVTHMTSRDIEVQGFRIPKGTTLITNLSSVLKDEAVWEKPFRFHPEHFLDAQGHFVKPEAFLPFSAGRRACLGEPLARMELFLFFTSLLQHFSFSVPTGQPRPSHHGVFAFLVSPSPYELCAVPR

Liver microsome = test: Metabolic stability in human liver microsomes; assay type: ADME; outline: as §5
[23] = Efflux ratio of permeability from apical to basolateral side over basolateral to apical side in human Caco2 cells at pH 7.4; assay type: ADME, cell-based; settings: caco-2, pH 7.4
[24] = target: Voltage-gated inwardly rectifying potassium channel KCNH2 (Homo sapiens, UniProt Q12809); test: Inhibition of human ERG channel expressed in CHO cells by patch clamp method; assay type: cell-based
Sequence of Voltage-gated inwardly rectifying potassium channel KCNH2 (Q12809 whole entry): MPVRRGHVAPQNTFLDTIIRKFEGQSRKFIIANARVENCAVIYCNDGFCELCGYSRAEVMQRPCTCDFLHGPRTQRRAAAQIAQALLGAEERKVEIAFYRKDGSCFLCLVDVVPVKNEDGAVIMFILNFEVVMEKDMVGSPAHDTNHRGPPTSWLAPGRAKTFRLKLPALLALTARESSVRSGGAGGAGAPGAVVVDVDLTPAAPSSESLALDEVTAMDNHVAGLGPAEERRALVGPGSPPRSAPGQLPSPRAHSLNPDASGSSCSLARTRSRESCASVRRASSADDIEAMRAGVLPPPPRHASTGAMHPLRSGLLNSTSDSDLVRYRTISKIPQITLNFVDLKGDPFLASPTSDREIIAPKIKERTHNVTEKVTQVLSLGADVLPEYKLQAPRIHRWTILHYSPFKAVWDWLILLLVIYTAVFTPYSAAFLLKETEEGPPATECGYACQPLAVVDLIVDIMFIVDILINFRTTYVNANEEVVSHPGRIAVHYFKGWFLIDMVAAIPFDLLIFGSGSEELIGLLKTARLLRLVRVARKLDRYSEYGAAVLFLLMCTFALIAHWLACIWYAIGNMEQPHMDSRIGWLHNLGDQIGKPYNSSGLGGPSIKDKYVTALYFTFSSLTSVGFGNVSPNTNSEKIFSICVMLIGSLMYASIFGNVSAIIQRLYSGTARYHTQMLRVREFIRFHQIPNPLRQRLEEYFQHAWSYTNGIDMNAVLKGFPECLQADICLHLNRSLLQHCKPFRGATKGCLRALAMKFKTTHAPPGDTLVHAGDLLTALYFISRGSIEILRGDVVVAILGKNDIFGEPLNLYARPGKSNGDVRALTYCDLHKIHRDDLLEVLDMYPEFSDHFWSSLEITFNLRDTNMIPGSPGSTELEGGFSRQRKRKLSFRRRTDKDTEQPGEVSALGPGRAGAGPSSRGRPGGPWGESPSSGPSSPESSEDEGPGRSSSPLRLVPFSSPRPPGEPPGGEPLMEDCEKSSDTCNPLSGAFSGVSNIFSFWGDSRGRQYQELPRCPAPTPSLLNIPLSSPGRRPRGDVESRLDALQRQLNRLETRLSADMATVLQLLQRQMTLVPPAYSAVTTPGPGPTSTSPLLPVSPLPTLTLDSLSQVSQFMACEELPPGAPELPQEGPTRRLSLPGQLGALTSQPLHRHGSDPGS

Mus musculus [25] = test: Antipsychotic activity in C57BL/6J mouse assessed as reduction of amphetamine-induced locomotor activity administered ip 15 mins prior to amphetamine challenge measured for 105 mins by open field test relative to vehicle-treated control; assay type: functional, organism-based
Nucleic Acid [26] = test: Ratio of drug uptake from brain to plasma in CD1 mouse at 10 mg/kg, ip after 0.5 hrs; assay type: ADME, organism-based; set-up: dose 10 mg/kg, route intraperitoneal
[27] = target: T3, 5-hydroxytryptamine receptor 2A; test: Agonist activity at human 5-HT2A receptor expressed in HEK293 cells assessed as calcium flux at 10 uM by FLIPR assay; assay type: functional, cell-based
Outline: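 Flp-In-293 cells stably expressing human 5-HT2A, 5-HT2B or 5-HT2C-INI, grown in DMEM with 10% dialyzed FBS, then plated for 24 h in 1% dialyzed FBS. Cells were loaded 1 h at 37 °C with calcium dye in Hepes-buffered HBSS, pH 7.40, containing 2.5 mM probenecid. FLIPR read 10 s baseline, then 120 s after drug addition.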

Nucleic Acid [28] = test: Ratio of drug uptake from brain to plasma in CD1 mouse at 10 mg/kg, ip after 2 hrs; assay type: ADME, organism-based; set-up: dose 10 mg/kg, route intraperitoneal
[29] = target: T1, 5-hydroxytryptamine receptor 2B; test: Agonist activity at 5HT2B receptor (unknown origin) relative to control; outline: as §1
[30] = target: T4, 5-hydroxytryptamine receptor 2C; test: (§6) Agonist activity at 5HT2C receptor (unknown origin) relative to control
[31] = target: T5, 5-hydroxytryptamine receptor 2C (Homo sapiens); test: as §6
Homo sapiens = organism: Homo sapiens; test: Selectivity ratio of EC50 for 5HT2B receptor (unknown origin) to EC50 for 5HT2C receptor (unknown origin)

T1 sequence (P41595 whole entry): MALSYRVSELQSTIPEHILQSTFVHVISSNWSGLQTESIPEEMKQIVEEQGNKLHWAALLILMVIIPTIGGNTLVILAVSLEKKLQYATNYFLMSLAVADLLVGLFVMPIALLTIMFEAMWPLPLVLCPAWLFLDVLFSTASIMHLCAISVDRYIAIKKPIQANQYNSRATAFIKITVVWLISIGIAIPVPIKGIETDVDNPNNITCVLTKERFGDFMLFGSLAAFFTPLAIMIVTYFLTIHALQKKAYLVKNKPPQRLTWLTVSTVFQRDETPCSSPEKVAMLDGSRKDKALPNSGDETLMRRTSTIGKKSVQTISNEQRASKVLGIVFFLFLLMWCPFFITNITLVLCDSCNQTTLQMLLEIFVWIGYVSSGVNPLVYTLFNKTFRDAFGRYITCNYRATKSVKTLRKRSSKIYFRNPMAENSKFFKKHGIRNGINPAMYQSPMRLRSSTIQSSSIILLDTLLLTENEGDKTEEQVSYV

SMILES	Emax [1] [%]	inhibition at 10 µM (CYP2B6) [%]	concentration at 0.5 h [2] [µg/mL]	Activity (Salmonella typhimurium [3])	concentration at 2 h [4] [µg/mL]	EC50 [5] [µM]	Activity (Salmonella typhimurium [6])	Activity (Salmonella typhimurium [7])	permeability [10] [nm/s]	Activity (Salmonella typhimurium [11])	permeability [12] [nm/s]	concentration at 2 h [14] [ng/g]	Stability (Liver) [%]	Activity (Salmonella typhimurium [15])	inhibition at 10 µM (CYP2C19) [%]	EC50 [16] [µM]	Activity (Salmonella typhimurium [17])	inhibition at 10 µM (CYP2C9) [%]	Emax [18] [%]	concentration at 0.5 h [19] [ng/g]	other results
Cl.NC[C@H]1C[C@@H]1c1cc(Cl)ccc1OCCF	31	58	1.2	Non-toxic	0.874	0.632	Non-toxic	Non-toxic	175	Non-toxic	355	13400	74	Non-toxic	21	0.032	Non-toxic	33	86	12800	EC50 [8]: 1.48 µM; Activity (Mus musculus [9]): Active; Emax [13]: 35%; Activity (Salmonella typhimurium [20]): Non-toxic; PPB [21]: 57%; Activity (Salmonella typhimurium [22]): Non-toxic; inhibition at 10 µM (CYP3A): 22%; inhibition at 10 µM (CYP2D6): 79%; Stability (Liver microsome): 95%
C=C(F)COc1ccc(Cl)cc1[C@H]1C[C@@H]1CN.Cl	27	77	1.45	Non-toxic	0.903	1.69	Non-toxic	Non-toxic	108	Non-toxic	383	14700	62	Non-toxic	33	0.133	Non-toxic	51	81	17500	Ratio [23]: 3.5; IC50 [24]: 3.98 µM; Activity (Mus musculus [25]): Dose-dependent effect; BPR (Nucleic Acid [26]): 12.1; Activity [27]: inactive; BPR (Nucleic Acid [28]): 16.2; Activity (Salmonella typhimurium [20]): Non-toxic; PPB [21]: 68%; Activity (Salmonella typhimurium [22]): Non-toxic; inhibition at 10 µM (CYP3A): 27%; inhibition at 10 µM (CYP2D6): 80%; Stability (Liver microsome): 80%
Clc1cccc(COc2cncc(N3CCNCC3)n2)c1	–	–	–	–	–	–	–	–	–	–	–	–	–	–	–	–	–	–	–	–	EC50 [29]: 0.0653 µM; Emax [29]: 57%; EC50 [30]: 0.00011 µM; Emax [31]: 93%; Ratio EC50 (Homo sapiens): 600
